High-throughput results as filed in PubChem BioAssay.
This is a sample that favours compounds with a hit; in the whole collection about 6.4% have one here.
HUVEC prolif 384: inhibitors of HUVEC proliferation, primary screen, cell-based, 384-well; CellTiter-Glo luminescence, 72 h; stronger effect = lower value; viability, % at 10 µM (by protocol); hit rate 1.1% among 86,000; AID 648, 2007;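 active = viability at or below 30%; inactive = viability above 30%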
Jurkat tox 60K: cytotoxicity toward Jurkat T cells, primary screen, cytotoxicity control, cell-based, Jurkat E6.1, 60K MLSMR library | AID 463, 2006 | Jurkat E6.1 viability, ATP luminescence, 48 h | hit rate 1.2% among 56,000 | inhibition, % at 4 µM;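 active = inhibition above the mean inhibition of all tested compounds plus 3 SD, cut at about 28% in these data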
tolC growth inh: growth inhibitors of E. coli tolC mutant, primary screen, strain BW25113 ΔtolC::kan, 384-well; OD615; growth inhibition, % at 10 µM (by protocol); hit rate 2.2% among 65,000;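 active = growth inhibition at or above a cutoff equal to the mean over every tested compound plus 3 SD, cut at about 60% in these data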;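 also: growth measured after 20 h incubation at 37 °C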
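Test system: tolC-deleted E. coli BW25113 | Medium: LB with kanamycin 50 µg/mL | Compound dosing: Single concentration, 10 µM final per compound | Schedule: 37 °C, 20 h exposure | Measured by: OD at 615 nm | Evaluation: Percent growth inhibition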
H69AR growth 86K: proliferation blockers of H69AR lung cancer cells, primary screen, cell-based, human, 86K library; H69AR lung tumor viability, ATP luminescence, 72 h; stronger effect = lower value; viability, % at 10 µM; hit rate 6% among 85,000; AID 598, 2007;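 active = viability at or below 40%; inactive = viability above 40%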;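 also: multidrug resistant small cell line overexpressing MRP-1 efflux transporter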
E coli WT exp: growth inhibitors of wild-type E. coli, primary screen, strain BW25113, expanded library, OD600. OD600 absorbance. growth inhibition, % at 100 µM. hit rate 0.15% among 98,000;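 active = growth inhibition above about 50% at one test dose, limit read from the data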;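 also: growth measured after 20 h incubation at 37 °C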
Lung fibro prol: antiproliferative effect on LL 47 fibroblasts – human, LL 47 cells, CellTiter-Glo luminescence, primary screen | AID 719, 2007 | hit rate 1.1% among 85,000 | LL 47 human lung fibroblast viability, ATP luminescence; stronger effect = lower value | viability, % at 10 µM;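 active = viability at or below 50% in the single dose screen; inactive = viability above 50%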;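 also: compound exposure lasted 72 h before the ATP readout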
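Material: human LL 47 lung fibroblast cells; quantity: 1,150 cells/well; medium: IMEM plus 15% FBS; doses: 0.1% DMSO in all compound wells; timing: overnight attachment after seeding, then 72 h compound exposure at 37 °C; detection: CellTiter-Glo luminescence; measure: % viability of median cell-only signal; controls: cell-only wells, no compound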
Hits are given with their value; n = inactive; x = no result shown.

SMILES | HUVEC prolif 384 | Jurkat tox 60K | tolC growth inh | H69AR growth 86K | E coli WT exp | Lung fibro prol
CCOC(=O)/C=C/C(=O)OCC(=O)Nc1ccc(Cl)cn1 | n | x | x | n | n | n
O=C(c1cnn2c(C(F)(F)F)cc(-c3ccco3)nc12)N1CCc2ccccc2C1 | n | n | n | n | n | n
CCN(CC)S(=O)(=O)c1cccc(C(=O)Nc2cc(C)cc(C)c2)c1 | n | x | x | 32 | n | n
O=C(COC(=O)c1ccccc1NC(=O)c1ccco1)Nc1ccc2c(c1)OCO2 | n | n | n | 38 | n | n
Cc1ccc(N(CC(=O)N2CCN(C3CCCCC3)CC2)S(=O)(=O)c2cccnc2)cc1 | n | n | n | n | n | n
Oc1ccccc1N=Cc1ccc[nH]1 | n | n | n | 34.9 | n | n
COc1ccc(NC(=O)C2CC(=O)OC23CCOC(C)(C)C3)cc1 (configuration not stated) | n | x | x | n | n | n
C=C(C)C1Cc2nc(N)nc(C)c2C1 (configuration not stated) | n | n | n | n | n | n
COC(=O)c1sc(NC(=O)CSc2nc3cccnc3n2C2CCCCC2)nc1C | n | n | n | 20 | n | n
Cc1cc(C(=O)CSc2n[nH]c(N)n2)c(C)n1-c1ccc(F)cc1 | n | x | x | 39.9 | x | n
CC(=O)Oc1ccc(N2C(=O)C3C4C=CC(CO)(O4)C3C2=O)cc1 (configuration not stated) | n | x | x | n | n | n
Cc1cc2c(cc(C(=O)OCC(=O)NCc3ccco3)n2C)s1 | n | x | x | 27 | n | n
Cc1cnc(C(=O)OCC(=O)Nc2oc(-c3ccccc3)c(-c3ccccc3)c2C#N)cn1 | n | n | n | 34 | n | n
COc1ccc2c(c1)c(=O)oc1c(C)c3occ(C)c3cc12 | n | n | n | 34.6 | x | n
Cc1nn(-c2ccccc2)c(OC(=O)c2cccs2)c1S(=O)(=O)c1ccc([N+](=O)[O-])cc1 | n | x | x | 7.9 | n | n
OC(CN1CCN(c2ccccc2)CC1)c1c[nH]c2ccccc12 (configuration not stated) | n | n | n | 37.9 | n | n
COc1cccc(-c2nn(-c3ccccc3)cc2C(=O)Nc2nccs2)c1 | n | n | n | 36 | n | n
Cc1ccc(-c2nnc(N3CCN(C(=O)CSc4ncn[nH]4)CC3)c3ccccc23)cc1 | n | n | n | n | n | 2.9
Cc1ccc(-c2nc(-c3ccccn3)no2)cc1 | x | 35 | n | x | n | x
CN(C)S(=O)(=O)N1CCc2ccccc21 | n | n | n | n | n | n
CSc1nsc(SCc2ccc(F)cc2)n1 | n | n | n | 30 | n | x
Cc1ccc2[nH]c3c(c2c1)CCCC3C(N)=O (configuration not stated) | n | x | n | n | x | n
Nc1nc(NC(=O)c2cccc(S(=O)(=O)N3CCCCCC3)c2)nc(-c2ccccc2)n1 | n | x | n | 5.3 | n | 24.9
Cc1ccccc1-c1noc(-c2ccc(Cl)cc2)n1 | n | x | x | n | n | n
O=C(NC(c1ccccc1)c1ccccc1)C1CCCN(S(=O)(=O)c2cnc[nH]2)C1 (configuration not stated) | n | n | n | n | n | n
SMILES | HUVEC prolif 384 | Jurkat tox 60K | tolC growth inh | H69AR growth 86K | E coli WT exp | Lung fibro prol
CCOc1cc(CNCCO)cc(Br)c1OCc1ccc(Cl)cc1Cl | x | x | x | x | 80 | x
Cc1nnc(SCc2ccc(Cl)cc2)n1CC1CCCO1 (configuration not stated) | n | n | n | n | n | n
CC/C(=N\NC(=O)c1ccc(-c2ccccc2)cc1)C12CC3CC(CC(C3)C1)C2 | x | x | x | x | n | x
COCCn1c(C)cc(C(=O)CSc2nc(C)nc3sc4c(c23)CCC4)c1C | n | n | n | n | x | n
O=C1NN(c2ccc(Cl)c(Cl)c2)C(=O)/C1=C/c1cccc(OC(=O)c2cccs2)c1 | n | x | x | 5.4 | n | n
CCCN(CC1CC1)C(=O)COC(=O)c1[nH]c(C)c(C(=O)OCC)c1C | n | x | x | n | n | n
